Legend:
[1] = Cytotoxicity against mouse peritoneal macrophages assessed as LDH release after 48 hrs; assay type: cell-based, Macrophage
Summary of the method: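 Mouse peritoneal macrophages at 2 × 10⁶ cells/well, 48 h at 37 °C in DMEM + 5% HIFCS with compound at 0, 10, 30, 90 µM in 0.5% DMSO. LDH released into medium measured by kit. Maximum and minimum release set by 2% Triton X-100 and 0.5% DMSO; means of triplicates.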

Leishmania amazonensis [2] = test: Antileishmanial activity against GFP-tagged Leishmania amazonensis Josefa amastigotes infected in mouse peritoneal macrophages after 72 hrs by fluorimetric assay; assay type: functional, organism-based
Summary of the method: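 Mouse peritoneal macrophages at 2 × 10⁶ cells/well, allowed to adhere, then infected 4 h at 37 °C with 10⁷ GFP-transfected fluorescent promastigotes. Free parasites washed off; cultured a further 72 h with compound at 0, 10, 30, 90 µM in 0.5% DMSO. Fluorescence read as for promastigotes. Maximum and minimum inhibition set by uninfected and untreated infected cells; means of triplicates.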

[3] = Selectivity index, ratio of IC50 for mouse peritoneal macrophages to IC50 for Leishmania amazonensis Josefa amastigotes
Summary of the method: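 Macrophage LDH-release IC50 divided by intracellular amastigote IC50.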

Leishmania amazonensis [4] = test: Antileishmanial activity against GFP-tagged Leishmania amazonensis Josefa promastigotes after 72 hrs by fluorimetric assay; assay type: functional, organism-based
Summary of the method: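 GFP-transfected promastigotes (kept in DMEM + 10% HIFCS at 27 °C, periodically re-isolated from infected mice) seeded at 5 × 10⁵ cells/ml in DMEM, 5% HIFCS, 0.5% DMSO. Exposed to 0, 10, 30, 90 µM for 72 h at 27 °C. Fluorescence read at […] / 538 nm emission; IC50 from means of triplicates.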

[5] = Leishmania amazonensis, Josefa, 72 h

Row | IC50 (Leishmania amazonensis [2]; [5]) | IC50 (Leishmania amazonensis [4]; [5]) | IC50 (Leishmania amazonensis [2]) | IC50 (Leishmania amazonensis [4]) | Compound | IC50 ([1]; Mus musculus, Macrophage, 48 h) | Ratio IC50 [3] | IC50 ([1]; macrophage)
1 | 13.2 µM | 17.1 µM | – | – | CC[C@H](C)[C@H]1O[C@]2(CC[C@@H]1C)C[C@@H](O)C[C@@H](C/C=C(\C)[C@@H](O[C@H]1C[C@H](OC)[C@@H](O[C@H]3C[C@H](OC)[C@@H](O)[C@H](C)O3)[C@H](C)O1)[C@@H](C)CO)O2 | 55 µM | 4.2 | –
2 | 13.8 µM | > 90 µM | – | – | CCOC(=O)C1=C[C@H](C)[C@@H](O)[C@H]2OC/C(=C\CO)[C@@]12O | > 90 µM | >6.5 | –
3 | – | 4.4 µM | – | – | C[C@@H]1[C@H](O)[C@@H](C)/C=C/C=C/C=C/C=C/C=C/C=C/C=C/[C@H](O[C@@H]2O[C@H](C)[C@@H](O)[C@H](N)[C@@H]2O)C[C@@H]2O[C@](O)(C[C@@H](O)C[C@@H](O)[C@H](O)CC[C@@H](O)C[C@@H](O)CC(=O)O[C@H]1C)C[C@H](O)[C@H]2C(=O)O [AMPHOTERICIN B] | – | – | –
4 | 41.5 µM | 65.7 µM | – | – | CC[C@H](C)[C@H]1O[C@]2(CC[C@@H]1C)C[C@@H](O)C[C@@H](C/C=C(\C)[C@@H](O[C@H]1C[C@H](OC)[C@@H](O)[C@H](C)O1)[C@@H](C)CO)O2 [NORTHERN MONOSACCHARIDE] | 32.1 µM | 0.8 | –
5 | 54.5 µM | > 90 µM | – | – | CC[C@H](C)[C@H]1O[C@]2(CC[C@@H]1C)C[C@@H](O)C[C@@H](CCO)O2 [SPIRODIOL] | > 90 µM | >1.7 | –
6 | – | – | – | – | D-glutonic acid, 2,4:2',4'-O-[oxybis-(oxidostibylidyne)]bis-, trisodium salt, nonahydrate | – | > 5 | –
7 | 3.6 µM | 13.8 µM | – | – | CC[C@H](C)[C@H]1O[C@]2(CC[C@@H]1C)C[C@@H]1C[C@@H](C/C=C(\C)[C@@H](O[C@H]3C[C@H](OC)[C@@H](O[C@H]4C[C@H](OC)[C@@H](O)[C@H](C)O4)[C@H](C)O3)[C@@H](C)/C=C/C=C3\CO[C@@H]4[C@H](O)[C@@H](C)C=C(C(=O)O1)[C@]34O)O2 | 65.5 µM | 18.2 | –
8 | 38.6 µM | > 90 µM | – | – | CCOC(=O)[C@@H]1C=C(C)[C@@H](O)[C@H]2OC/C(=C\CO)[C@]21O [SOUTHERN DIOL] | > 90 µM | >2.3 | –
9 | – | – | – | – | IVERMECTIN [listing 1 of 2 here] | – | 14.5 | –
10 | – | – | 5 µM | 7 µM | IVERMECTIN [listing 2 of 2 here] | – | – | 72.4 µM
11 | 6.5 µM | 10.7 µM | – | – | CCOC(=O)[C@@H]1C=C(C)[C@@H](O)[C@H]2OC/C(=C\C=C\[C@H](C)[C@H](O[C@H]3C[C@H](OC)[C@@H](O[C@H]4C[C@H](OC)[C@@H](O)[C@H](C)O4)[C@H](C)O3)/C(C)=C/C[C@@H]3C[C@H](O)C[C@]4(CC[C@H](C)[C@@H]([C@@H](C)CC)O4)O3)[C@]21O | 42.9 µM | 6.6 | –
12 | 30.5 µM | > 90 µM | – | – | CC[C@H](C)[C@H]1O[C@]2(CC[C@@H]1C)C[C@@H](O)C[C@@H](C/C=C(\C)[C@@H](O)[C@@H](C)CO)O2 [NORTHERN AGLYCONE] | > 90 µM | >3 | –
13 | > 90 µM | > 90 µM | – | – | CO[C@H]1C[C@H](O[C@H]2[C@H](C)O[C@@H](O[C@H](C(C)O)[C@@H](C)CO)C[C@@H]2OC)O[C@@H](C)[C@@H]1O (some centres undefined) | 86.2 µM | <1 | –
14 | 32 µM | 8.3 µM | – | – | CC[C@H](C)[C@H]1O[C@]2(CC[C@@H]1C)C[C@@H]1C[C@@H](C/C=C(\C)[C@@H](O)[C@@H](C)/C=C/C=C3\CO[C@@H]4[C@H](O)C(C)=C[C@@H](C(=O)O1)[C@]34O)O2 [IVM AGLYCONE] | > 90 µM | >2.8 | –
15 | 4.6 µM | 2.8 µM | – | – | CCOC(=O)C1=C[C@H](C)[C@@H](O)[C@H]2OC/C(=C\C=C\[C@H](C)[C@H](O[C@H]3C[C@H](OC)[C@@H](O[C@H]4C[C@H](OC)[C@@H](O)[C@H](C)O4)[C@H](C)O3)/C(C)=C/C[C@@H]3C[C@H](O)C[C@]4(CC[C@H](C)[C@@H]([C@@H](C)CC)O4)O3)[C@@]12O | 27.1 µM | 5.8 | –
16 | 29.7 µM | 7.7 µM | – | – | CC[C@H](C)[C@H]1O[C@]2(CC[C@@H]1C)C[C@@H]1C[C@@H](C/C=C(\C)[C@@H](O[C@H]3C[C@H](OC)[C@@H](O)[C@H](C)O3)[C@@H](C)/C=C/C=C3\CO[C@@H]4[C@H](O)C(C)=C[C@@H](C(=O)O1)[C@]34O)O2 | > 90 µM | >3 | –
